Data published in ChEMBL document CHEMBL1154006, “Optimisation of a series of potent, selective and orally bioavailable GlyT1 inhibitors” (Bioorg Med Chem Lett, 2009).
pIC50: −log10 of the molar value.

Tests used:
[1] = Metabolic stability in dog liver microsomes assessed as parent compound turnover at 1 uM after 15 mins; format: ADME, Canis lupus familiaris, Microsome; details: read-out: Stability
Summary of the method: (§1)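 Test compounds at 1 μM incubated at 37 °C for 15 min with liver microsomes (rat, dog or human) at 0.5 mg/ml protein. Cosolvent was 0.99% MeCN + 0.01% DMSO. Read-out is % turnover of parent.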

[2] = molecular target: T1, Sodium- and chloride-dependent glycine transporter 2 (Homo sapiens, UniProt Q9Y345); assay: Inhibition of human glycine transporter 2
T1 sequence (Q9Y345 whole entry): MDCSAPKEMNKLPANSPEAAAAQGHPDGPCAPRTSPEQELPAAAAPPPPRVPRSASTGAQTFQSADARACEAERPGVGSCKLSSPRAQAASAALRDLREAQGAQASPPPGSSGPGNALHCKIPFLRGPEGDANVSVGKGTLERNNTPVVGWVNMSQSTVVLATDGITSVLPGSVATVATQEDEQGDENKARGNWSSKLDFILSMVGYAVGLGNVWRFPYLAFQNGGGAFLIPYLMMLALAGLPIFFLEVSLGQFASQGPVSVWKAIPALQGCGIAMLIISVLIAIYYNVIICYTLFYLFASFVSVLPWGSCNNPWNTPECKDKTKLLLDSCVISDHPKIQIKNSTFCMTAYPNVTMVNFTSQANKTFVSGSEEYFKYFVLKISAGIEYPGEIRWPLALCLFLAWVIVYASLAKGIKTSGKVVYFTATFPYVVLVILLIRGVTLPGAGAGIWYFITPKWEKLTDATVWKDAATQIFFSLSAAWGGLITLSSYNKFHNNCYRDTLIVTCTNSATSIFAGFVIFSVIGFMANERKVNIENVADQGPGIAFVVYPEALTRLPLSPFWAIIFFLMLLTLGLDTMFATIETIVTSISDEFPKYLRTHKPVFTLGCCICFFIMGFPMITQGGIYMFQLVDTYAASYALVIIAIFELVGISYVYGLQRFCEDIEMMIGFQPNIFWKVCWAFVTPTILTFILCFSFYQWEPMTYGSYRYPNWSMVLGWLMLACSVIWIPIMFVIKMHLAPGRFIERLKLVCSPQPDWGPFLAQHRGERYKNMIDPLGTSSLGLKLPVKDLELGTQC

[3] = test system: Mus musculus; assay: Ex vivo occupancy of glycine transporter 1 in po dosed mouse; format: functional
[4] = molecular target: T2, Sodium- and chloride-dependent glycine transporter 1 (Homo sapiens, UniProt P48067); assay: Inhibition of [3H]glycine uptake at human glycine transporter 1 expressed in human JAR cells after 3 hrs by scintillation counting; format: cell-based
T2 sequence (P48067 whole entry): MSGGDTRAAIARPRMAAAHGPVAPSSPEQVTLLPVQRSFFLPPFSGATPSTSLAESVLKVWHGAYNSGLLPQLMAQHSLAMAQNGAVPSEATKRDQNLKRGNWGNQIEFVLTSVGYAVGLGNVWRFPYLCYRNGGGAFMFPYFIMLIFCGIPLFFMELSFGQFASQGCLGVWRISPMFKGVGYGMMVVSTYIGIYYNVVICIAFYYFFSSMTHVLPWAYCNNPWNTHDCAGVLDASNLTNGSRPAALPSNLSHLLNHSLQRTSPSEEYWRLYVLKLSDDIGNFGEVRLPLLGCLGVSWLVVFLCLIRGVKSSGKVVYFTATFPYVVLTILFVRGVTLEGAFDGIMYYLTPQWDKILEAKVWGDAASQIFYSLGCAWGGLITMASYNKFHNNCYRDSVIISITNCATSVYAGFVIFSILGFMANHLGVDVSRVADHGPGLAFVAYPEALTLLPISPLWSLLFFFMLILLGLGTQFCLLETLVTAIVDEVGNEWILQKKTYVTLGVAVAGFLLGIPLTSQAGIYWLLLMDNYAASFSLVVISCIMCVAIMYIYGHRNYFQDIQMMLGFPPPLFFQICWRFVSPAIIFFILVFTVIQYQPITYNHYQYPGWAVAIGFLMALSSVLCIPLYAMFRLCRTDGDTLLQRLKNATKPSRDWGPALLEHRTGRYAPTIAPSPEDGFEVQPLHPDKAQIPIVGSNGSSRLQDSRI

[5] = Metabolic stability in rat liver microsomes assessed as parent compound turnover at 1 uM after 15 mins; format: ADME, Microsome; details: read-out: Stability; summary of the method: as §1
[6] = Bioavailability in Sprague-Dawley rat at 0.1 mg/kg, iv and 1 mg/kg, po; format: ADME, organism-based; details: in vivo
Summary of the method: (§2)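 Six male Sprague-Dawley rats were used. Three received 0.1 mg/kg i.v. and three received 1 mg/kg p.o.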

[7] = Volume of distribution in Sprague-Dawley rat at 0.1 mg/kg, iv and 1 mg/kg, po; format: ADME, organism-based; details: in vivo; summary of the method: as §2
[8] = Half life in Sprague-Dawley rat at 0.1 mg/kg, iv and 1 mg/kg, po; format: ADME, organism-based; details: in vivo; summary of the method: as §2
[9] = Metabolic stability in human liver microsomes assessed as parent compound turnover at 1 uM after 15 mins; format: ADME, Microsome; details: read-out: Stability; summary of the method: as §1
[10] = Clearance in Sprague-Dawley rat at 0.1 mg/kg, iv and 1 mg/kg, po; format: ADME, organism-based; details: in vivo; summary of the method: as §2
[11] = molecular target: T3, Sodium- and chloride-dependent glycine transporter 1 (Homo sapiens) (UniProt P48067); assay: Inhibition of [3H]glycine uptake at human glycine transporter 1 expressed in human JAR cells at 3 uM after 3 hrs by scintillation counting; format: cell-based
T3 sequence (whole entry): T2 sequence (P48067 whole entry)

[12] = Plasma clearance in Sprague-Dawley rat at 0.1 mg/kg, iv and 1 mg/kg, po; format: ADME, organism-based; summary of the method: as §2
[13] = Volume of distribution at steady state in Sprague-Dawley rat at 0.1 mg/kg, iv and 1 mg/kg, po; format: ADME, organism-based; details: in vivo, read-out: Vdss; summary of the method: as §2
[14] = test system: Rattus norvegicus; assay: In vivo occupancy of glycine transporter 1 in rat; format: functional

Structure (SMILES) | metabolised at 0.25 h, 1 µM [1] | pIC50 [4] | metabolised at 0.25 h, 1 µM [5] | metabolised at 0.25 h, 1 µM [9] | also measured
Cn1cc(S(=O)(=O)N2CCC(CNC(=O)c3ccc(Cl)cc3Cl)(CC3CC3)CC2)nn1 | 34% | 9.49 | 88% | 43% | pIC50 [2]: < 5.00; Occ50 [3]: <1 mg/kg; bioavailability [6]: 27%; Vd [7]: 2.2 L/kg; half-life [8]: 1.1 h; clearance [10]: 39 mL/min/kg
O=C(NCC1(c2ncccc2F)CCN(S(=O)(=O)c2cccs2)CC1)c1ccc(Cl)cc1Cl | 72% | 6.90 | 98% |  | 
Cn1cc(S(=O)(=O)N2CCC(CNC(=O)c3ccc(Cl)cc3Cl)(c3ncccc3F)CC2)cn1 | 24% | 8.27 | 55% | 42% | pIC50 [2]: < 5.00
CCCS(=O)(=O)N1CCC(CNC(=O)c2ccc(Cl)cc2Cl)(c2ncccc2F)CC1 | 25% | 8.36 | 73% | 23% | 
Cn1cc(S(=O)(=O)N2CC(CNC(=O)c3ccc(Cl)cc3Cl)(CC3CC3)C2)nn1 | 24% | 10.00 | 88% | 32% | 
O=C(NCC1(c2ncccc2F)CCN(S(=O)(=O)Cc2ccccc2)CC1)c1ccc(Cl)cc1Cl |  |  |  |  | inhibition [11]: 33%
Cn1cnnc1S(=O)(=O)N1CCC(CNC(=O)c2ccc(Cl)cc2Cl)(CC2CC2)CC1 |  | 6.91 |  |  | 
O=C(NCC1(c2ncccc2F)CCN(S(=O)(=O)c2cccnc2)CC1)c1ccc(Cl)cc1Cl | 96% | 7.94 | 99% | 99% | 
Cn1nncc1S(=O)(=O)N1CC(CNC(=O)c2ccc(Cl)cc2Cl)(CC2CC2)C1 |  | 6.73 |  |  | 
Cn1cc(S(=O)(=O)N2CCC(CNC(=O)c3ccc(Cl)cc3Cl)(c3ncccc3F)CC2)nn1 | 17% | 9.19 | 6% | 20% | pIC50 [2]: < 5.00; Occ50 [3]: 7.5 mg/kg; bioavailability [6]: 3%; half-life [8]: 0.3 h
Cn1ncc(S(=O)(=O)N2CC(CNC(=O)c3ccc(Cl)cc3Cl)(CC3CC3)C2)n1 |  | 6.88 |  |  | 
O=C(NCC1(c2ncccc2F)CCN(S(=O)(=O)c2ccc(Cl)s2)CC1)c1ccc(Cl)cc1Cl |  |  |  |  | inhibition [11]: 20%
Cn1cc(S(=O)(=O)N2CCC(CNC(=O)c3ccc(Cl)cc3Cl)(CC3CC3)CC2)cn1 | 38% | 7.99 | 5% | 10% | pIC50 [2]: < 5.00
O=C(NCC1(CC2CC2)CN(S(=O)(=O)c2c[nH]nn2)C1)c1ccc(Cl)cc1Cl |  | 6.06 |  |  | 
Cn1cc(S(=O)(=O)[C@H]2CC[C@@](CNC(=O)c3ccc(Cl)cc3Cl)(CC3CC3)CC2)nn1 |  | 8.72 | 23% | 28% | bioavailability [6]: 59%; clearance [12]: 16 mL/min/kg; half-life [8]: 1.8 h; Vd [13]: 2.3 L/kg; Occ50 [14]: 2.2 mg/kg
Cn1ncnc1S(=O)(=O)N1CCC(CNC(=O)c2ccc(Cl)cc2Cl)(CC2CC2)CC1 |  | 6.50 |  |  | 
O=C(NCC1(c2ncccc2F)CCN(S(=O)(=O)c2ccccc2)CC1)c1ccc(Cl)cc1Cl |  |  |  |  | inhibition [11]: 38%
Cn1cc(S(=O)(=O)N2CC(CNC(=O)c3ccc(Cl)cc3Cl)(CC3CC3)C2)cn1 | 70% | 8.44 | 17% | 21% | pIC50 [2]: < 5.00; Occ50 [3]: 3.8 mg/kg; bioavailability [6]: 48%; clearance [12]: 46 mL/min/kg; half-life [8]: 2.4 h
CCn1cc(S(=O)(=O)N2CCC(CNC(=O)c3ccc(Cl)cc3Cl)(CC3CC3)CC2)nn1 |  | 7.55 |  |  | 
O=C(NCC1(c2ncccc2F)CCN(S(=O)(=O)CC2CC2)CC1)c1ccc(Cl)cc1Cl | 20% | 8.70 | 78% | 21% | 
Cn1cnc(S(=O)(=O)N2CCC(CNC(=O)c3ccc(Cl)cc3Cl)(c3ncccc3F)CC2)c1 | 21% | 8.76 | 30% |  | pIC50 [2]: < 5.00
CCn1cc(S(=O)(=O)N2CC(CNC(=O)c3ccc(Cl)cc3Cl)(CC3CC3)C2)nn1 | 44% | 8.59 | 65% | 45% | 
Cc1nc(S(=O)(=O)N2CCC(CNC(=O)c3ccc(Cl)cc3Cl)(c3ncccc3F)CC2)cn1C |  |  |  |  | inhibition [11]: 31%
O=C(NCC1(CC2CC2)CCN(S(=O)(=O)c2cn(CC(F)(F)F)nn2)CC1)c1ccc(Cl)cc1Cl |  | 6.30 |  |  | 
Cn1cc(S(=O)(=O)N2CC(CNC(=O)c3ccc(Cl)cc3Cl)(c3ncccc3F)C2)cn1 | < 5% | 8.53 | 56% | 25% | 
Cn1cnc(S(=O)(=O)N2CCC(CNC(=O)c3ccc(Cl)cc3Cl)(CC3CC3)CC2)n1 |  |  |  |  | inhibition [11]: 13%
Cn1cc(S(=O)(=O)N2CC(CNC(=O)c3ccc(Cl)cc3Cl)(c3ncccc3F)C2)nn1 | 5% | 9.51 | 15% | 22% | 
Cn1cc(S(=O)(=O)[C@H]2CC[C@](CNC(=O)c3ccc(Cl)cc3Cl)(CC3CC3)CC2)nn1 |  | 8.26 | 10% | 28% | bioavailability [6]: 105%; clearance [12]: 34 mL/min/kg; half-life [8]: 1.1 h; Vd [13]: 2.6 L/kg; Occ50 [14]: 3.4 mg/kg
